Among the data in ChEMBL document CHEMBL3244403, “Cholecystokinin (pancreozymin). 4. Synthesis and properties of a biologically active analogue of the C-terminal heptapeptide with epsilon-hydroxynorleucine sulfate replacing tyrosine sulfate” (J Med Chem, 1978) are Activity and Rf values, retold here.

The source made the active and inactive calls. No cut-off for these calls is given here. Starred links: 1 amine or outer side, 2 acyl side, 3 side chain; linkers in the order of their positions; H or OH if unused. Non-standard residues stand in square brackets, D forms with d. Residues, ends and D or L forms follow the SMILES beside them. *: point of attachment. X1 = O=C([C@H](CCCCOS(=O)(=O)O)N[*:1])[*:2]; sY = N[C@@H](Cc1ccc(OS(=O)(=O)O)cc1)C(=O)O; Boc = CC(C)(C)OC(=O)*

The species named for data set [1] is Cavia porcellus. Description: Agonist activity at cholecystokinin receptor in NIH guinea pig assessed as gall bladder contraction at 7 to 1900 ng by in situ assay. The data set is classed as tissue-based. The method, boiled down:
(§1)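 Guinea pig gall bladder in situ (Ljungberg method), contraction recorded via strain gauge transducer after injection. Peptides first dissolved at 10 μg/mL in physiological saline containing 1 mg/mL NaHCO3 and 1 mg/mL L-cysteine. Response compared with injected standard cholecystokinin in Ivy dog units.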

The species entered for data set [2] is Cavia porcellus. As to the kind of experiment: Agonist activity at cholecystokinin receptor in NIH guinea pig pancreatic acinar cells assessed as induction of amylase secretion. In short, it runs like this:
(§2)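 Guinea pig pancreas collagenase-dispersed acini in 100% O2-gassed Hepes buffer pH 7.4 containing 0.5 mM calcium and 5 mM theophylline. Amylase in supernatant assayed in duplicate with Phedabas reagent. Release expressed as % of total cellular amylase appearing in medium during incubation. CCK-(26-33) used as reference.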

Data set [3] is filed under the species Cavia porcellus. Description: Agonist activity at cholecystokinin receptor in NIH guinea pig pancreatic acinar cells assessed as induction of amylase secretion at 0.03 to 0.3 nM. In short, it runs like this: as §2
The nature of data set [4]: Retardation factor of the compound using EtOAc-pyridine-AcOH-H2O at ratio of 120:20:6:11 as solvent system by thin layer chromatography. The data set is classed as physicochemical.
Data set [5] in a line: Retardation factor of the compound using EtOAc-pyridine-AcOH-H2O at ratio of 60:20:6:11 as solvent system by thin layer chromatography. The data set is classed as physicochemical.
Data set [6] can be described thus: Retardation factor of the compound using 1-butanol-AcOH-H2O at ratio of 4:1:1 as solvent system by thin layer chromatography. The data set is classed as physicochemical.
The species named for data set [7] is Cavia porcellus. Description: Agonist activity at cholecystokinin receptor in NIH guinea pig assessed as gall bladder contraction at 7 to 21 ng by in situ assay. It counts as tissue-based. The method, boiled down:
as §1

The species entered for data set [8] is Cavia porcellus. As to the kind of experiment: Agonist activity at cholecystokinin receptor in NIH guinea pig assessed as gall bladder contraction at 7 ng by in situ assay. The data set is classed as tissue-based. In short, it runs like this: as §1

As to `CSCC[C@H](NC(=O)[C@H](COS(=O)(=O)O)NC(=O)OC(C)(C)C)C(=O)NCC(=O)N[C@@H](Cc1c[nH]c2ccccc12)C(=O)N[C@@H](CCSC)C(=O)N[C@@H](CC(=O)O)C(=O)N[C@@H](Cc1ccccc1)C(N)=O`, the result in the data set filed under Cavia porcellus [1] and in the data set listed under Cavia porcellus [2] was Active.

Turning to `CSCC[C@H](NC(=O)[C@H](Cc1ccc(OS(=O)(=O)O)cc1)NC(=O)[C@@H](N)CC(=O)O)C(=O)NCC(=O)N[C@@H](Cc1c[nH]c2ccccc12)C(=O)N[C@@H](CCSC)C(=O)N[C@@H](CC(=O)O)C(=O)N[C@@H](Cc1ccccc1)C(N)=O`, the result in the data set filed under Cavia porcellus [3] was Active.

For the compound `CSCC[C@H](NC(=O)[C@H](CCCCOS(=O)(=O)O)NC(=O)OC(C)(C)C)C(=O)NCC(=O)N[C@@H](Cc1c[nH]c2ccccc12)C(=O)N[C@@H](CCSC)C(=O)N[C@@H](CC(=O)O)C(=O)N[C@@H](Cc1ccccc1)C(N)=O` (Boc-[X1]MGWMDF-NH2), the outcome in the data set filed under Cavia porcellus [2] and in the data set listed under Cavia porcellus [7] was Active. Besides, the Rf was 0.19 in data set [4], 0.31 in data set [5] and 0.55 in data set [6].

In the case of `CSCC[C@H](NC(=O)[C@H](Cc1ccc(OS(=O)(=O)O)cc1)NC(=O)OC(C)(C)C)C(=O)NCC(=O)N[C@@H](Cc1c[nH]c2ccccc12)C(=O)N[C@@H](CCSC)C(=O)N[C@@H](CC(=O)O)C(=O)N[C@@H](Cc1ccccc1)C(N)=O` (Boc-[sY]MGWMDF-NH2), the outcome in the data set listed under Cavia porcellus [2] and in the data set listed under Cavia porcellus [8] was Active.
